Data published in ChEMBL document CHEMBL1143019, “Hybrid molecules of estrone: new compounds with potential antibacterial, antifungal, and antiproliferative activities” (2007).

Columns and labels:
Staphylococcus aureus [1] = test: Antibacterial activity against Staphylococcus aureus SG 511 after 24 hrs by micro-broth dilution method; assay type: functional; conditions: SG 511, 24 h
Method in brief: (§1)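 Microbroth dilution per NCCLS guidelines. Bacteria grown overnight at 37 °C in Mueller–Hinton broth. Compound solution serially diluted twofold in MHB, then wells inoculated to a final 5×10⁵ CFU/mL. Incubated 24 h at 37 °C. MIC (µg/mL) read on an automatic plate reader as the lowest dilution allowing no visible growth.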

Staphylococcus aureus [2] = test: Antibacterial activity against methicillin-resistant Staphylococcus aureus 994/93 after 24 hrs by micro-broth dilution method; assay type: functional
Method in brief: (§2)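 Broth microdilution per NCCLS in Mueller–Hinton broth. Overnight cultures grown at 37 °C. Compound serially diluted twofold, then wells inoculated to a final 5×10⁵ CFU/mL. Plates held at 37 °C for 24 h. MIC (µg/mL) read on an automatic plate reader as the lowest dilution with no visible growth.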

Staphylococcus aureus [3] = test: Antibacterial activity against methicillin-resistant Staphylococcus aureus 134/94 after 24 hrs by microbroth dilution method; assay type: functional; method in brief: as §2
Micrococcus luteus = test: Antibacterial activity against Micrococcus luteus ATCC 10240 after 24 hrs by microbroth dilution method; assay type: functional; conditions: ATCC 10240, 24 h; method in brief: as §1
Enterococcus faecalis = test: Antibacterial activity against Enterococcus faecalis 1528 after 24 hrs by micro-broth dilution method; assay type: functional; method in brief: as §1
[4] = tested on: Mycolicibacterium smegmatis; test: Antimicrobial activity against Mycobacterium smegmatis SG 987 after 24 hrs by micro-broth dilution method; assay type: functional; method in brief: as §1
Mycolicibacterium aurum = test: Antimicrobial activity against Mycobacterium aurum SB 66 after 24 hrs by micro-broth dilution method; assay type: functional; method in brief: as §1
Mycolicibacterium vaccae = test: Antimicrobial activity against Mycobacterium vaccae 10670 after 24 hrs by micro-broth dilution method; assay type: functional; method in brief: as §1
[5] = tested on: Mycolicibacterium fortuitum; test: Antimicrobial activity against Mycobacterium fortuitum Borstel after 24 hrs by microbroth dilution method; assay type: functional; method in brief: as §1
[6] = tested on: Mycobacterium tuberculosis; test: Antimicrobial activity against Mycobacterium tuberculosis My 331/88 after 14 days; assay type: functional; conditions: 336 h
[7] = tested on: Mycobacterium tuberculosis; test: Antimicrobial activity against Mycobacterium tuberculosis My 331/88 after 21 days; assay type: functional; conditions: 504 h
Mycobacterium avium [8] = test: Antimicrobial activity against Mycobacterium avium My 330/88 after 14 days; assay type: functional; conditions: 336 h
Mycobacterium avium [9] = test: Antimicrobial activity against Mycobacterium avium My 330/88 after 21 days; assay type: functional; conditions: 504 h
Mycobacterium kansasii [10] = test: Antimicrobial activity against Mycobacterium kansasii My 235/80 after 7 days; assay type: functional; conditions: 168 h
Method in brief: (§3)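 Run in Šula semisynthetic liquid medium containing bovine serum. Compounds added as DMSO solutions at final concentrations of […]. Each strain was also inoculated onto Löwenstein–Jensen medium to control inoculum sterility and growth.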

Mycobacterium kansasii [11] = test: Antimicrobial activity against Mycobacterium kansasii My 235/80 after 14 days; assay type: functional; conditions: 336 h; method in brief: as §3
Mycobacterium kansasii [12] = test: Antimicrobial activity against Mycobacterium kansasii My 235/80 after 21 days; assay type: functional; conditions: 504 h; method in brief: as §3
Mycobacterium kansasii [13] = test: Antimicrobial activity against Mycobacterium kansasii My 6509/96 after 7 days; assay type: functional; conditions: 168 h; method in brief: as §3
Mycobacterium kansasii [14] = test: Antimicrobial activity against Mycobacterium kansasii My 6509/96 after 14 days; assay type: functional; conditions: 336 h; method in brief: as §3
Candida albicans [15] = test: Antifungal activity against Candida albicans ATCC 44859 after 24 hrs; assay type: functional; conditions: ATCC 44859, 24 h
Method in brief: (§4)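 Modified NCCLS M27-A broth microdilution with clinical isolates subcultured on Sabouraud dextrose agar. Suspensions diluted 1:50 in RPMI 1640 to give a final inoculum of 0.5–2.5×10³ CFU/mL for yeasts or 0.5–5×10⁴ CFU/mL for molds. The RPMI had L-glutamine, no bicarbonate, and 0.165 M MOPS to pH 7.0. Twofold dilutions from 250 to 0.49. Plates held at 35 °C, humid, without agitation. MIC is the lowest concentration giving ≥80% inhibition versus drug-free control, read at 24 and 48 h.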

Candida albicans [16] = test: Antifungal activity against Candida albicans ATCC 44859 after 48 hrs; assay type: functional; conditions: ATCC 44859, 48 h; method in brief: as §4
Candida tropicalis [17] = test: Antifungal activity against Candida tropicalis 156 after 24 hrs; assay type: functional; method in brief: as §4
Candida tropicalis [18] = test: Antifungal activity against Candida tropicalis 156 after 48 hrs; assay type: functional; method in brief: as §4
Pichia kudriavzevii [19] = test: Antifungal activity against Candida krusei E28 after 24 hrs; assay type: functional; method in brief: as §4
Pichia kudriavzevii [20] = test: Antifungal activity against Candida krusei E28 after 48 hrs; assay type: functional; method in brief: as §4
Nakaseomyces glabratus [21] = test: Antifungal activity against Candida glabrata 20/I after 24 hrs; assay type: functional; method in brief: as §4
Nakaseomyces glabratus [22] = test: Antifungal activity against Candida glabrata 20/I after 48 hrs; assay type: functional; method in brief: as §4
Trichosporon beigelii [23] = test: Antifungal activity against Trichosporon beigelii 1188 after 24 hrs; assay type: functional; method in brief: as §4
Trichosporon beigelii [24] = test: Antifungal activity against Trichosporon beigelii 1188 after 48 hrs; assay type: functional; method in brief: as §4
Aspergillus fumigatus [25] = test: Antifungal activity against Aspergillus fumigatus 231 after 24 hrs; assay type: functional; method in brief: as §4
Aspergillus fumigatus [26] = test: Antifungal activity against Aspergillus fumigatus 231 after 48 hrs; assay type: functional; method in brief: as §4
Lichtheimia corymbifera [27] = test: Antifungal activity against Absidia corymbifera 272 after 24 hrs; assay type: functional; method in brief: as §4
Lichtheimia corymbifera [28] = test: Antifungal activity against Absidia corymbifera 272 after 48 hrs; assay type: functional; method in brief: as §4
Trichophyton benhamiae [29] = test: Antifungal activity against Trichophyton mentagrophytes 445 after 72 hrs; assay type: functional, Arthroderma benhamiae
Method in brief: (§5)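 Same modified M27-A microdilution with the mold inoculum of 0.5–5×10⁴ CFU/mL. Medium was RPMI 1640 with L-glutamine, no bicarbonate, and 0.165 M MOPS at pH 7.0. Twofold dilutions from 250 to 0.49. Incubated at 35 °C in a humid atmosphere.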

Trichophyton benhamiae [30] = test: Antifungal activity against Trichophyton mentagrophytes 445 after 120 hrs; assay type: functional, Arthroderma benhamiae; method in brief: as §5
L929 = test: Antiproliferative activity against mouse L929 cells after 72 hrs; assay type: functional; conditions: L929, 72 h
Method in brief: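 About 10,000 adherent cells per well in RPMI 1640 with 10% heat-inactivated FBS and penicillin/streptomycin, without HEPES. Exposed to 10 concentrations for 72 h at 37 °C in humidified 5% CO₂. Monolayers fixed with glutaraldehyde, stained 15 min with 0.05% methylene blue, and eluted with 0.33 N HCl; OD read at 630 nm. GI50 derived from dose–response curves relative to control.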

K562 = test: Antiproliferative activity against human K562 cells after 72 hrs; assay type: functional; conditions: K562, 72 h
Method in brief: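 About 10,000 suspension cells per well in RPMI 1640 with 10% heat-inactivated FBS and penicillin/streptomycin, without HEPES. Exposed to 10 concentrations for 72 h at 37 °C in humidified 5% CO₂. Wells diluted 1:50 in CASYTON and counted electronically, each result the mean of three successive counts. GI50 is where the concentration–response curve crosses 50% of control cell count.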

HeLa = test: Cytotoxicity against human HeLa cells after 72 hrs; assay type: functional; conditions: for CC50: Homo sapiens, HeLa, 72 h
Method in brief: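 About 10,000 cells per well in RPMI 1640 were preincubated 48 h without compound. The 10 test concentrations were then applied onto the monolayers and incubated 72 h at 37 °C in humidified 5% CO₂. Monolayers fixed with glutaraldehyde, stained with 0.05% methylene blue, and eluted with 0.33 N HCl; optical density measured at 630 nm.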

Mycobacterium kansasii [31] = test: Antimicrobial activity against Mycobacterium kansasii My 6509/96 after 21 days; assay type: functional; conditions: 504 h; method in brief: as §3

SMILES | MIC (Staphylococcus aureus [1]) | MIC (Staphylococcus aureus [2]) | MIC (Staphylococcus aureus [3]) | MIC (Micrococcus luteus) | MIC (Enterococcus faecalis) | MIC [4] | MIC (Mycolicibacterium aurum) | MIC (Mycolicibacterium vaccae) | MIC [5] | MIC [6] | MIC [7] | MIC (Mycobacterium avium [8]) | MIC (Mycobacterium avium [9]) | MIC (Mycobacterium kansasii [10]) | MIC (Mycobacterium kansasii [11]) | MIC (Mycobacterium kansasii [12]) | MIC (Mycobacterium kansasii [13]) | MIC (Mycobacterium kansasii [14]) | MIC (Candida albicans [16]) | MIC (Pichia kudriavzevii [20]) | further results
C[C@]12CC[C@@H]3c4ccc(OCCCCCCC[n+]5ccc(SCc6ccc(Cl)cc6)cc5)cc4CC[C@H]3[C@@H]1CCC2=O.[Br-] | 3.12 µg/mL | 3.12 µg/mL | 3.12 µg/mL | 0.8 µg/mL | 3.12 µg/mL | 6.25 µg/mL | 3.12 µg/mL | 1.56 µg/mL | 6.25 µg/mL | 16 µM | 16 µM | 8 µM | 8 µM | 16 µM | 16 µM | 16 µM | 16 µM | 16 µM | 7.8 µM | 15.6 µM | MIC (Candida albicans [15]): 7.8 µM; MIC (Candida tropicalis [17]): 15.6 µM; MIC (Candida tropicalis [18]): 15.6 µM; MIC (Pichia kudriavzevii [19]): 7.8 µM; MIC (Nakaseomyces glabratus [21]): 15.6 µM; MIC (Nakaseomyces glabratus [22]): 15.6 µM; MIC (Trichosporon beigelii [23]): 7.8 µM; MIC (Trichosporon beigelii [24]): 7.8 µM; MIC (Aspergillus fumigatus [25]): 15.6 µM; MIC (Aspergillus fumigatus [26]): 31 µM; MIC (Lichtheimia corymbifera [27]): 62.5 µM; MIC (Lichtheimia corymbifera [28]): 62.5 µM; MIC (Trichophyton benhamiae [29]): 7.8 µM; MIC (Trichophyton benhamiae [30]): 15.6 µM; GI50 (L929): 2.8 µg/mL; GI50 (K562): 1 µg/mL; CC10 (HeLa): 1.9 µg/mL; CC50 (HeLa): 4.1 µg/mL
Cc1ccc(CSc2cc[n+](CCCCCCCOc3ccc4c(c3)CC[C@@H]3[C@@H]4CC[C@]4(C)C(=O)CC[C@@H]34)cc2)cc1.[Br-] | 1.56 µg/mL | 3.12 µg/mL | 3.12 µg/mL | 0.8 µg/mL | 3.12 µg/mL | 6.25 µg/mL | 3.12 µg/mL | 1.56 µg/mL | 6.25 µg/mL | 4 µM | 8 µM | 8 µM | 8 µM | 16 µM | 16 µM | 16 µM | 16 µM | 16 µM | 3.9 µM | 7.8 µM | MIC (Mycobacterium kansasii [31]): 16 µM; MIC (Nakaseomyces glabratus [22]): 7.8 µM; MIC (Trichosporon beigelii [24]): 7.8 µM; MIC (Lichtheimia corymbifera [28]): 15.6 µM; MIC (Trichophyton benhamiae [30]): 7.8 µM; GI50 (L929): 3.5 µg/mL; GI50 (K562): 13.1 µg/mL; CC10 (HeLa): 1 µg/mL; CC50 (HeLa): 1.9 µg/mL
